Activity calls are given as the source filed them. The rule behind the calls is not given here.

Data set [1] in a line: Inhibition of Mycobacterium tuberculosis HtdX using crotonoyl-CoA substrate by UV-visible spectrophotometry. In short, it runs like this: (§1)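 50 mM HEPES pH 7.5 with 100 mM NaCl at 25 °C, containing 100 nM HtdX, 10 µM crotonoyl-CoA and 5% methanol. Started with substrate; A263 decrease read every 2 min. IC50 taken graphically from dose-response plots. Mode found by varying crotonoyl-CoA at three inhibitor levels, using Lineweaver-Burk plots.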

The nature of data set [2]: Inhibition of Mycobacterium tuberculosis FabG4 assessed as reduction in NADH to NAD+ conversion using acetoacetyl-CoA substrate by UV-visible spectrophotometry. In short, it runs like this:
(§2)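 50 mM HEPES pH 7.4 at 25 °C with 1 µM FabG4, 0.2 mM β-NADH, 0.5 mM acetoacetyl-CoA and 5% methanol. Started with substrate; A340 decrease read every 2 min. IC50 taken graphically from dose-response plots. Mode found by varying NADH at three inhibitor levels, using Lineweaver-Burk plots.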

The test system of data set [3] is Mycobacterium tuberculosis. Briefly: Induction of changes in secondary structure of Mycobacterium tuberculosis FabG4 assessed as unordered level at 50 uM by CD spectroscopy (reference value: 33.5%).
The subject of data set [4] is Mycobacterium tuberculosis. Briefly: Induction of changes in secondary structure of Mycobacterium tuberculosis FabG4 assessed as turns level at 50 uM by CD spectroscopy (reference value: 34.6%).
Data set [5] in a line: Drug metabolism in culture media assessed as isoniazid release in presence of Mycobacterium smegmatis str. MC2 155 incubated for 24 hrs by HPLC method. Format: physicochemical. A digest of the protocol: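 Compound incubated in culture medium with M. smegmatis for 24 h. Culture then lyophilised, redissolved and run on HPLC (100% methanol eluent, 1.2 mL/min), checking for an isoniazid peak.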

Data set [6] deals with Mycobacterium tuberculosis. As to the kind of experiment: Induction of changes in secondary structure of Mycobacterium tuberculosis FabG4 assessed as beta-sheet level at 50 uM by CD spectroscopy (reference value: 6%).
The subject of data set [7] is Mycolicibacterium smegmatis. As to the kind of experiment: Antimycobacterial activity against Mycobacterium smegmatis str. MC2 155 assessed as inhibition of microbial growth incubated for 24 hrs by REMA method. Format: functional. As to conditions: str. MC2 155, 24 h. A digest of the protocol:
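M. smegmatis mc2155 grown in 7H9 broth with 0.2% glycerol and 0.05% Tween 80 at 37 °C, 120 rpm, to mid-log (OD595 ~0.5). Diluted to OD595 0.0005 and exposed to drug for 24 h at 37 °C. Then 0.02% resazurin added for 40 min. MIC is the lowest concentration preventing the blue-to-pink change. Two repeats, averaged.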

The subject of data set [8] is Mycobacterium tuberculosis. Briefly: Binding affinity to Mycobacterium tuberculosis FabG4 assessed as second binding constant at 25 degC by isothermal titration calorimetry. A digest of the protocol: (§3)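 FabG4 at 4.5 µM in 50 mM HEPES pH 7.4 in the cell, titrated at 25 °C with 500 µM ligand in 5% methanol-buffer (0.4 µL then 19 × 2 µL, 120 s spacing). Buffer-ligand reference titration subtracted. Two sequential binding events, per monomer of the homodimer.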

The subject of data set [9] is Mycolicibacterium smegmatis. Briefly: Inhibition of biofilm formation of Mycobacterium smegmatis str. MC2 155 at 20 ug/ml incubated at 37 degC without shaking for 4 weeks. Format: functional. As to conditions: str. MC2 155, 672 h. A digest of the protocol:
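M. smegmatis mc2155 planktonic culture inoculated at 1% into Sauton's minimal medium without Tween-80. Inhibitor at 5, 10, 20, 50 and 100 µg/mL, with a no-inhibitor control. Plates sealed and held static at 37 °C for 4 weeks; biofilm formation assessed visually.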

Data set [10] concerns Mycobacterium tuberculosis. Briefly: Competitive inhibition of Mycobacterium tuberculosis FabG4 assessed as reduction in NADH to NAD+ conversion using acetoacetyl-CoA substrate and varying NADH levels by UV-visible spectrophotometry. A digest of the protocol: as §2
Data set [11] concerns Mycobacterium tuberculosis. As to the kind of experiment: Induction of changes in secondary structure of Mycobacterium tuberculosis FabG4 assessed as helix level at 50 uM by CD spectroscopy (reference value: 25.9%).
Data set [12] concerns Mycobacterium tuberculosis. As to the kind of experiment: Binding affinity to Mycobacterium tuberculosis FabG4 assessed as first binding constant at 25 degC by isothermal titration calorimetry. A digest of the protocol: as §3
(In ITC the heat of successive injections is recorded.)

The subject of data set [13] is Mycobacterium tuberculosis. Briefly: Induction of changes in secondary structure of Mycobacterium tuberculosis HtdX assessed as turns level at 50 uM by CD spectroscopy (reference value: 12.6%).
Data set [14] concerns Mycobacterium tuberculosis. Briefly: Induction of changes in secondary structure of Mycobacterium tuberculosis HtdX assessed as beta-sheet level at 50 uM by CD spectroscopy (reference value: 40.1%).
In data set [15] the test system is Mycobacterium tuberculosis. Briefly: Induction of changes in secondary structure of Mycobacterium tuberculosis HtdX assessed as unordered level at 50 uM by CD spectroscopy (reference value: 35.2%).
Data set [16] relates to Mycobacterium tuberculosis. As to the kind of experiment: Competitive inhibition of Mycobacterium tuberculosis HtdX using varying crotonoyl-CoA substrate by UV-visible spectrophotometry. In short, it runs like this: as §1
Data set [17] deals with Mycobacterium tuberculosis. Briefly: Binding affinity to Mycobacterium tuberculosis HtdX assessed as binding constant at 25 degC by isothermal titration calorimetry. A digest of the protocol:
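HtdX at 10 µM in 50 mM HEPES pH 7.5 with 100 mM NaCl in the cell, titrated at 25 °C with 500 µM ligand in 5% methanol-buffer (0.4 µL then 19 × 2 µL). Buffer-ligand reference subtracted. Isotherm fitted to a one-site model.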

In data set [18] the test system is Mycobacterium tuberculosis. Briefly: Induction of changes in secondary structure of Mycobacterium tuberculosis HtdX assessed as helix level at 50 uM by CD spectroscopy (reference value: 12.2%).

As a reminder, the IC50 is the concentration at which inhibition is half-maximal. On to `O=C(O)[C@@H]1C(=O)N(c2ccccc2)[C@H]1c1ccncc1` (relative stereo), for which the IC50 entry in data set [1] was “Not Active”; in [2] (read-out: IC50) it was 64.3 µM.

As to `O=C(O)[C@@H]1C(=O)N(c2ccccc2)[C@H]1c1cccs1` (relative stereo), the IC50 result in [1] and in data set [2] was “Not Active” each time.

As to `O=C(O)[C@@H]1C(=O)N(c2ccccc2)[C@H]1c1ccco1` (relative stereo), the concentration for half-maximal inhibition (IC50) result in [1] and in data set [2] was “Not Active” throughout.

As for `O=C1[C@@H](CO)[C@H](c2ccncc2)N1c1ccccc1` (relative stereo), the IC50 result is “Not Active” in data set [1] and 666 µM in data set [2] (read-out: IC50).

As a reminder, the MIC is the least concentration at which growth counts as inhibited. The term inhibition denotes the drop in the measured response relative to a control, in per cent. Regarding `O=C(NNC(=O)[C@@H]1C(=O)N(c2ccccc2)[C@H]1c1ccncc1)c1ccncc1` (relative stereo), the IC50 in [1] (read-out: IC50) is 22.3 µM; in data set [2] (read-out: IC50), 15.2 µM. The Activity in data set [3] came to 34.4%; in data set [4] it was 29.8%; in data set [6], 5.7%; in data set [11] it was 30%. Also, the Drug metabolism entry in data set [5] is “metabolite_notdetected”. Further, the minimal inhibitory concentration (MIC) in data set [7] stood at 15 µg/mL. Also, the K worked out at 1.15 ×10³ /M in [8] and 2.98 ×10⁵ /M in [12]. Moreover, in data set [9], at 20 µg/mL the inhibition was 100%. In addition, the inhibition result in data set [10] is “Active”.

As to `O=C(NNC(=O)[C@@H]1C(=O)N(c2ccccc2)[C@H]1c1cccs1)c1ccncc1` (relative stereo), the Activity in [13] worked out at 2.6%; in [14], 50.6%; in data set [15] it was 35.7%; in [18], 11.1%. The results for the IC50 in [1] (read-out: IC50) and in data set [2] (read-out: IC50) were 10.3 µM and 26.1 µM, respectively. Further, in data set [7], the MIC was found to be 20 µg/mL. For the same compound, the inhibition result in data set [16] was “Active”. In addition, the K in data set [17] turned out to be 4.21 ×10⁵ /M.

As to `O=C(NNC(=O)[C@@H]1C(=O)N(c2ccccc2)[C@H]1c1ccco1)c1ccncc1` (relative stereo), the IC50 is 17.6 µM in data set [1] (read-out: IC50) and 27.6 µM in data set [2] (read-out: IC50). Also, in [7], the MIC was 15 µg/mL.

For the compound `O=C(NNC(=O)[C@@H]1C(=O)N(c2ccccc2)[C@H]1c1ccncc1)c1ccccc1` (relative stereo), the values for the IC50 entry in data set [1] and in data set [2] (read-out: IC50) were “Not Active” and 39.9 µM, respectively.

As for `NNC(=O)c1ccncc1` [ISONIAZID], the MIC in data set [7] was 10 µg/mL.

Source of the values: ChEMBL document CHEMBL3588761, “Design, synthesis and characterization of dual inhibitors against new targets FabG4 and HtdX of Mycobacterium tuberculosis” (Eur J Med Chem, 2015).
